Results published in ChEMBL document CHEMBL1833907, “Triterpenoid constituents from the roots of Paeonia rockii ssp. rockii” (J Nat Prod, 2011).
Active and inactive are the calls of the source. The calls are words filed in the database; no cut-off is given here.

Tests used:
Type in all cases: functional, cell-based
[1] = test system: M14; experiment: Cytotoxicity against human M14 cells after 48 hrs by MTT assay; conditions: M14, 48 h
Summary of the method: (§1)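 M-14 melanoma cells grown in DMEM with 2 mM L-glutamine, 10% heat-inactivated FBS and 1% penicillin/streptomycin, used for at most 10 passages. Cells were seeded at 3 × 10^3 per well, given serial dilutions (1–50 μM) and incubated 48 h at 37 °C in humidified 5% CO2. Viability was read by MTT at 620 nm.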

[2] = test system: M14; experiment: Cytotoxicity against human M14 cells at 1 to 50 uM after 48 hrs by MTT assay; summary of the method: as §1
[3] = test system: M14; experiment: Induction of apoptosis in human M14 cells assessed as increase in hypodiploid cells after 24 hrs using propidium iodide staining by flow cytometry
Summary of the method: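 M-14 melanoma cells (DMEM, 2 mM L-glutamine, 10% heat-inactivated FBS, 1% penicillin/streptomycin, 37 °C, humidified 5% CO2, ≤10 passages) incubated 24 h with serial dilutions of compounds (1–50 μM). Nuclei stained with propidium iodide and analysed by flow cytometry. Apoptosis is taken as the percentage of hypodiploid nuclei versus untreated control. Three experiments, each in triplicate, means ± SEM.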

[4] = test system: M14; experiment: Induction of apoptosis in human M14 cells assessed as activation of caspase-3 at 50 uM after 8 to 24 hrs by Western blot analysis
[5] = test system: M14; experiment: Induction of apoptosis in human M14 cells assessed as activation of caspase-3 at 50 uM after 24 hrs by Western blot analysis presence of polycaspase inhibitor z-VAD-fmk
[6] = test system: M14; experiment: Induction of apoptosis in human M14 cells assessed as increase in hypodiploid cells up to 25 uM after 24 hrs using propidium iodide staining by flow cytometry
Summary of the method: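 M-14 cells were treated with 1–50 μM for 24 h, then collected and stained with propidium iodide. The percentage of hypodiploid (apoptotic) nuclei was measured by flow cytometry against untreated controls. Values are means ± SEM of three experiments run in triplicate.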

Row | Compound | IC50 [1] | Activity [2] | also measured
1 | C=C(C)[C@@H]1CC[C@]2(C(=O)O)CC[C@]3(C)[C@H](CC[C@@H]4[C@@]5(C)CC[C@H](O)[C@@](C)(CO)[C@@H]5CC[C@]43C)[C@@H]12 | 50 µM |  | 
2 | C=C1CC[C@@]23CC[C@]4(C)[C@@](OC2=O)([C@@H]3C1)[C@H]1O[C@H]1[C@@H]1[C@@]2(C)CC[C@H](O)[C@@](O)(CO)[C@@H]2CC[C@]14C |  | inactive | 
3 | C=C1CC[C@]2(C(=O)O)CC[C@]3(C)C(=CC[C@@H]4[C@@]5(C)CC[C@H](O)C(C)(C)[C@@H]5CC[C@]43C)[C@@H]2C1 |  | inactive | 
4 | C=C1CC[C@]2(C(=O)O)CC[C@]3(C)C(=CC[C@@H]4[C@@]5(C)CC[C@H](O)[C@](C)(O)[C@@H]5CC[C@]43C)[C@@H]2C1 |  | inactive | 
5 | CC1(C)[C@@H](O)CC[C@]2(C)[C@H]3C=CC4=C(O)C(=O)C(=O)[C@@]4(C)[C@]3(C)CC[C@@H]12 |  | inactive | 
6 | COc1ccc(C(C)=O)c(O)c1 |  | inactive | 
7 | C[C@@]12CC(=O)[C@H]3C[C@]1(O)O[C@H](O2)[C@@H]3COC(=O)c1ccccc1 |  | inactive | 
8 | C[C@@]12C[C@@]3(O)O[C@@H](O1)[C@]1(COC(=O)c4ccccc4)[C@@H]3C[C@]12O[C@@H]1O[C@H](COC(=O)c2ccccc2)[C@@H](O)[C@H](O)[C@H]1O |  | inactive | 
9 | O=C(O)c1ccccc1 |  | inactive | 
10 | C=C(C)[C@@H]1CC[C@]2(C(=O)O)CC[C@]3(C)[C@H](CC[C@@H]4[C@@]5(C)CC[C@H](O)C(C)(C)[C@@H]5CC[C@]43C)[C@@H]12 [BETULINIC ACID] | 50 µM |  | Activity [3]: Dose-dependent effect; Activity [4]: Active; Activity [5]: inactive
11 | CC1(C)CC[C@]2(C(=O)O)CC[C@]3(C)C(=CC[C@@H]4[C@@]5(C)CC[C@H](O)[C@@](C)(CO)[C@@H]5CC[C@]43C)[C@@H]2C1 [HEDERAGENIN] | 58 µM |  | Activity [4]: Active; Activity [6]: Active; Activity [5]: inactive
12 | COc1cc2c(cc1O)[C@H](CO)[C@H](c1ccc(CCCO)c(OC)c1)O2 [LAWSONICIN] | 100 µM |  | 
13 | CC1(C)CC[C@]2(C(=O)O)CC[C@]3(C)C(=CC[C@@H]4[C@@]5(C)CC[C@H](O)C(C)(C)[C@@H]5CC[C@]43C)[C@@H]2C1 [OLEANOLIC_ACID] | 82 µM |  | Activity [4]: Active; Activity [6]: Active; Activity [5]: inactive
